Activity calls are given as the source filed them. The calls are words filed in the database; no cut-off is given here.
What was measured:
[1] = molecular target: cGMP-specific 3',5'-cyclic phosphodiesterase (Homo sapiens) (UniProt O76074); assay: Inhibition of PDE5 in human U937 cells assessed as [3H]cAMP hydrolysis at 10 uM; assay type: cell-based
[2] = Tmax in human at 50 mg, po administered as single dose; assay type: ADME, organism-based; settings: in vivo
Summary of the method: (§1)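 Healthy subjects received single oral doses of 10, 20, 30 or 50 mg in a placebo-controlled, single-blind, randomized consecutive-dose study; 10 mg was also given fasting vs fed in a crossover. Plasma drug was sampled pre-dose and from 0.25 to 36 h post-dose. Mean Tmax was taken from individual concentration–time profiles.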

[3] = molecular target: Mitogen-activated protein kinase 13 (Homo sapiens) (UniProt O15264); assay: Inhibition of p38MAPK delta (unknown origin) at 10 uM relative to control
[4] = AUC (0 to infinity) in female Sprague-Dawley rat at 30 mg/kg, po by LC-MS/MS analysis; assay type: ADME, organism-based; design: dose 30 mg/kg, time infinity, route oral; settings: in vivo
Summary of the method: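 Rats of each sex received a single oral dose of 30 mg/kg. Plasma concentration–time profiles of parent were determined separately for females and males.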

[5] = molecular target: T1, 3',5'-cyclic-AMP phosphodiesterase 4D (Homo sapiens, UniProt Q08499); assay: Inhibition of human PDE4D3 expressed in sf9 cells
[6] = molecular target: T1, 3',5'-cyclic-AMP phosphodiesterase 4D; assay: Inhibition of human PDE4D2 expressed in sf9 cells
[7] = Cmax in human at 50 mg, po administered as single dose; assay type: ADME, organism-based; design: dose 50 mg, route oral; settings: in vivo
[8] = AUC (0 to infinity) in human at 50 mg, po administered as single dose; assay type: ADME, organism-based; design: dose 50 mg, time infinity, route oral; settings: in vivo
Summary of the method: (§2)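 Placebo-controlled, single-blind, randomized, consecutive-dosing study in healthy subjects given single oral doses, with 10 mg also given fasting and fed in a crossover. Plasma parent and active metabolite were measured predose and from 0.25 to 36 h post dose. PK parameters were derived from individual concentration–time profiles and reported as means.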

[9] = AUC (0 to t) in human at 50 mg, po administered as single dose; assay type: ADME, organism-based; settings: in vivo; summary of the method: as §2
[10] = molecular target: 3',5'-cyclic-AMP phosphodiesterase 4B (Homo sapiens, UniProt Q07343); assay: Inhibition of human PDE4B1 expressed in sf9 cells
[11] = Cmax in fed human at 10 mg, po administered as single dose; assay type: ADME, organism-based; design: dose 10 mg, route oral; settings: in vivo; summary of the method: as §2
[12] = AUC (0 to infinity) in human at 30 mg, po administered as single dose; assay type: ADME, organism-based; design: dose 30 mg, time infinity, route oral; settings: in vivo; summary of the method: as §2
[13] = Half life in human at 50 mg, po administered as single dose; assay type: ADME, organism-based; settings: in vivo
Summary of the method: (§3)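 Oral single-dose PK; plasma concentrations of parent and metabolite measured. Dogs: blood sampled 0.25 to 24 h after dosing. Humans: healthy subjects, placebo-controlled single-blind randomized consecutive dosing, plasma sampled predose and 0.25–36 h post dose. 10 mg also given fasting and fed in crossover. Parameters derived from individual concentration–time profiles.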

[14] = Half life in fasting human at 10 mg, po administered as single dose; assay type: ADME, organism-based; settings: in vivo; summary of the method: as §3
[15] = Cmax in human at 20 mg, po administered as single dose; assay type: ADME, organism-based; design: dose 20 mg, route oral; settings: in vivo; summary of the method: as §3
[16] = Half life in fed human at 10 mg, po administered as single dose; assay type: ADME, organism-based; settings: in vivo; summary of the method: as §3
[17] = Inhibition of PDE4 in human U937 cells assessed as [3H]cAMP hydrolysis; assay type: cell-based
[18] = Half life in human at 30 mg, po administered as single dose; assay type: ADME, organism-based; settings: in vivo; summary of the method: as §3
[19] = Tmax in human at 20 mg, po administered as single dose; assay type: ADME, organism-based; settings: in vivo; summary of the method: as §1
[20] = Tmax in fasting human at 10 mg, po administered as single dose; assay type: ADME, organism-based; settings: in vivo; summary of the method: as §1
[21] = AUC (0 to infinity) in human at 20 mg, po administered as single dose; assay type: ADME, organism-based; design: dose 20 mg, time infinity, route oral; settings: in vivo; summary of the method: as §2
[22] = Cmax in human at 10 mg, po administered as single dose; assay type: ADME, organism-based; design: dose 10 mg, route oral; settings: in vivo; summary of the method: as §3
[23] = AUC (0 to infinity) in fasting human at 10 mg, po administered as single dose; assay type: ADME, organism-based; design: dose 10 mg, time infinity, route oral; settings: in vivo; summary of the method: as §2
[24] = Tmax in human at 30 mg, po administered as single dose; assay type: ADME, organism-based; settings: in vivo; summary of the method: as §1
[25] = Tmax in fed human at 10 mg, po administered as single dose; assay type: ADME, organism-based; settings: in vivo; summary of the method: as §1
[26] = Cmax in fasting human at 10 mg, po administered as single dose; assay type: ADME, organism-based; design: dose 10 mg, route oral; settings: in vivo; summary of the method: as §2
[27] = molecular target: RAF proto-oncogene serine/threonine-protein kinase (Homo sapiens) (UniProt P04049); assay: Inhibition of c-RAF (unknown origin) at 10 uM relative to control
[28] = Fraction unbound in human plasma; assay type: ADME, cell-free
Summary of the method: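 Plasma protein binding measured in human, Sprague–Dawley rat and Cynomolgus monkey plasma at 1, 10 and 30 μM compound. Reported as unbound fraction (%).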

[29] = AUC (0 to infinity) in human at 10 mg, po administered as single dose; assay type: ADME, organism-based; design: dose 10 mg, time infinity, route oral; settings: in vivo; summary of the method: as §2
[30] = AUC (0 to infinity) in fed human at 10 mg, po administered as single dose; assay type: ADME, organism-based; design: dose 10 mg, route oral, time infinity; settings: in vivo; summary of the method: as §2
[31] = molecular target: 3',5'-cyclic-AMP phosphodiesterase 4C (Homo sapiens, UniProt Q08493); assay: Inhibition of human PDE4C1 expressed in sf9 cells
[32] = Half life in human at 10 mg, po administered as single dose; assay type: ADME, organism-based; settings: in vivo; summary of the method: as §3
[33] = AUC (0 to t) in human at 10 mg, po administered as single dose; assay type: ADME, organism-based; settings: in vivo; summary of the method: as §2
[34] = AUC (0 to t) in human at 20 mg, po administered as single dose; assay type: ADME, organism-based; settings: in vivo; summary of the method: as §2
[35] = AUC (0 to t) in fed human at 10 mg, po administered as single dose; assay type: ADME, organism-based; settings: in vivo; summary of the method: as §2
[36] = AUC (0 to t) in human at 30 mg, po administered as single dose; assay type: ADME, organism-based; settings: in vivo; summary of the method: as §2
[37] = molecular target: Mitogen-activated protein kinase 14 (Homo sapiens, UniProt Q16539); assay: Inhibition of P38 MAPKalpha in LPS-stimulated human whole blood assessed as decrease in TNFalpha level
[38] = test system: Homo sapiens; assay: Toxicity in human assessed as effect on CNS at 50 mg, po administered as single dose; assay type: organism-based; settings: in vivo
Summary of the method: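 Single oral 50 mg dose given to healthy subjects in a placebo-controlled, single-blind, randomized FIH study. Adverse events, vital signs and physical findings were recorded, including CNS effects.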

[39] = Cmax in human at 30 mg, po administered as single dose; assay type: ADME, organism-based; design: dose 30 mg, route oral; settings: in vivo; summary of the method: as §3
[40] = molecular target: Mitogen-activated protein kinase 9 (Homo sapiens) (UniProt P45984); assay: Inhibition of JNK2alpha2 (unknown origin) at 10 uM relative to control
[41] = Tmax in human at 10 mg, po administered as single dose; assay type: ADME, organism-based; settings: in vivo; summary of the method: as §1
[42] = AUC (0 to t) in fasting human at 10 mg, po administered as single dose; assay type: ADME, organism-based; settings: in vivo; summary of the method: as §2
[43] = species on record: Homo sapiens; assay: Inhibition of PDE3 in human U937 cells assessed as [3H]cAMP hydrolysis at 10 uM; assay type: cell-based
[44] = Half life in human at 20 mg, po administered as single dose; assay type: ADME, organism-based; settings: in vivo; summary of the method: as §3
[45] = molecular target: 3',5'-cyclic-AMP phosphodiesterase 4A (Homo sapiens, UniProt P27815); assay: Inhibition of human PDE4A4 expressed in sf9 cells
[46] = molecular target: Tyrosine-protein kinase Lck (Homo sapiens) (UniProt P06239); assay: Inhibition of Lck (unknown origin) at 10 uM

T1 sequence (Q08499 whole entry): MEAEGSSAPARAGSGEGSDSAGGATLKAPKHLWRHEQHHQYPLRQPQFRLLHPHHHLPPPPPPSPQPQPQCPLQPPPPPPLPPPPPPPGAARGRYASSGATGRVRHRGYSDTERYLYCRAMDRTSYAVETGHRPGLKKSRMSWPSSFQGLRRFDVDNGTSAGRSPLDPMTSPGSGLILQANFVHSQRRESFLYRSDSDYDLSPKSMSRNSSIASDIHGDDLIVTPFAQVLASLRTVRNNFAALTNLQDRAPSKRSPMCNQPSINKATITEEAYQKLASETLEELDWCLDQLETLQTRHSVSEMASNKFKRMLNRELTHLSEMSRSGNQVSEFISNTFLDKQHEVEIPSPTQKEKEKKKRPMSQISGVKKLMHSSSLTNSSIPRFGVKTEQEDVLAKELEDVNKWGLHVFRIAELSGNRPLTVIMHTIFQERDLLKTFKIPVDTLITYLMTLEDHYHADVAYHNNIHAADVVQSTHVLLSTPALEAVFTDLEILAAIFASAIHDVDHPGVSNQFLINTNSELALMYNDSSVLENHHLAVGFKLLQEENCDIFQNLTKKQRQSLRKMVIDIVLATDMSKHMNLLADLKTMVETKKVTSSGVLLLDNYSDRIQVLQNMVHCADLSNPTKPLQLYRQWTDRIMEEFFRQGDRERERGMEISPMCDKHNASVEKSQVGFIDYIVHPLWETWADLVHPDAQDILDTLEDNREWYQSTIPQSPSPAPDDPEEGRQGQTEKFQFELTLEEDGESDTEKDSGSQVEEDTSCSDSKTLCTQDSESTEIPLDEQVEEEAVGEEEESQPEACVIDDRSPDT
Chain of 3',5'-cyclic-AMP phosphodiesterase 4B (Q07343 whole entry): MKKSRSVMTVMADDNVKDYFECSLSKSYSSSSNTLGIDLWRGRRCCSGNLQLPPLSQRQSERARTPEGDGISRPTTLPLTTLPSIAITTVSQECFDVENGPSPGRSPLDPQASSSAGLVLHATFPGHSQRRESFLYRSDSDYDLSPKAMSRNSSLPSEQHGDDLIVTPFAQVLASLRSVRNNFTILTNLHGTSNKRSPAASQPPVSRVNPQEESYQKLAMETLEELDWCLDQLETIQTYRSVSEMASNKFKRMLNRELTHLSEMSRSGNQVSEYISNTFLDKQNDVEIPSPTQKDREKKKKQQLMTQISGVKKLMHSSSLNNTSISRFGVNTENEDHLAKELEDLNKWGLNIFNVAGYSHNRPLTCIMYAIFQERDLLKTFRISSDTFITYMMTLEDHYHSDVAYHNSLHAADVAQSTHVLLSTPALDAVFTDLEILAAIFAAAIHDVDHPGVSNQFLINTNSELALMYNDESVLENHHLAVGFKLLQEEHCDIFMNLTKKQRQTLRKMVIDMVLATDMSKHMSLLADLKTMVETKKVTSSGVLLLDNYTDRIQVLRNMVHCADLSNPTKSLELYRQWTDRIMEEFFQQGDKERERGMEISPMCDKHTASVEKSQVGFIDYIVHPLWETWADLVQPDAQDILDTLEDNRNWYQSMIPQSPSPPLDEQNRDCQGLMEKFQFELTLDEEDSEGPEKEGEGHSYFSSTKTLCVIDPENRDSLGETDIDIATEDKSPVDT
Chain of Mitogen-activated protein kinase 13 (Homo sapiens) (O15264 whole entry): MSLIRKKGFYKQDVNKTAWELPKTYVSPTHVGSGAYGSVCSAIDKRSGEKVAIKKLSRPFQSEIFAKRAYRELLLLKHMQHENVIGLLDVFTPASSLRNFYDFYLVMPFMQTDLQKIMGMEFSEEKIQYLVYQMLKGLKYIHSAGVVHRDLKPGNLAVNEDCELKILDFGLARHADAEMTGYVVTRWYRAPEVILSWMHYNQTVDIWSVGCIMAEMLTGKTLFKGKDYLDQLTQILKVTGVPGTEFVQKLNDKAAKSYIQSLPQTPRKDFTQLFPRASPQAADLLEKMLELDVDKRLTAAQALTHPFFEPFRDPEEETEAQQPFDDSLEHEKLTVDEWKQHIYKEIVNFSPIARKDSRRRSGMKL
Chain of 3',5'-cyclic-AMP phosphodiesterase 4A (P27815 whole entry): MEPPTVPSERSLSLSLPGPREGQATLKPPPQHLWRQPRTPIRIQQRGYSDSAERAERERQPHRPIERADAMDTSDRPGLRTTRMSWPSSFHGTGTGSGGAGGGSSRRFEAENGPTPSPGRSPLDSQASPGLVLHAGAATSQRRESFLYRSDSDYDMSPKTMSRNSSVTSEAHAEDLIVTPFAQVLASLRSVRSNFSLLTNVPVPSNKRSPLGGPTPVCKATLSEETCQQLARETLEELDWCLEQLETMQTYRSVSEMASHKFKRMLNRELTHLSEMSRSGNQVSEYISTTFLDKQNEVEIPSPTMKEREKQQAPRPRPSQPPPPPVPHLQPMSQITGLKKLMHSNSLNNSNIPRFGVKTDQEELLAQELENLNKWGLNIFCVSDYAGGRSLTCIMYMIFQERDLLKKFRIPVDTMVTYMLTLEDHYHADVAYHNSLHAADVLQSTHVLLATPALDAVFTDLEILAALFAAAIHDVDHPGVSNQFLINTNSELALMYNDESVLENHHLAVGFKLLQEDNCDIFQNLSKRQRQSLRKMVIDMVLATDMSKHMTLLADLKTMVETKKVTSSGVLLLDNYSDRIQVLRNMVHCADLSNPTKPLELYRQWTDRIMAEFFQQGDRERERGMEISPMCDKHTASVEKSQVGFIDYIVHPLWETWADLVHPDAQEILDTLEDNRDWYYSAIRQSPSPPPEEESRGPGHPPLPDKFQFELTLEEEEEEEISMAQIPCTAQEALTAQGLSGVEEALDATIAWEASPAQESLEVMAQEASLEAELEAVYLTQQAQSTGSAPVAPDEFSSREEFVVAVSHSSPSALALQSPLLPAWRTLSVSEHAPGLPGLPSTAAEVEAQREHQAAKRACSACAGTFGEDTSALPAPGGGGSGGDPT
Chain of Mitogen-activated protein kinase 14 (Q16539 whole entry): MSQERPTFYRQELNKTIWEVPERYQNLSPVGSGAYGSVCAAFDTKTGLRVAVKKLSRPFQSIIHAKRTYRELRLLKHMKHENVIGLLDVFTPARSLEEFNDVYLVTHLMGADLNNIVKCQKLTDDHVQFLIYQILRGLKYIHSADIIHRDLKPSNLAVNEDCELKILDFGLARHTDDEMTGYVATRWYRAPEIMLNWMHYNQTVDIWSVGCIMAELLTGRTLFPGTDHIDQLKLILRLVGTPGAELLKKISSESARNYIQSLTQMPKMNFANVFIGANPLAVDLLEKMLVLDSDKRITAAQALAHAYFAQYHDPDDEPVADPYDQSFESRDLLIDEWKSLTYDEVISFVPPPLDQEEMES
Chain of 3',5'-cyclic-AMP phosphodiesterase 4C (Q08493 whole entry): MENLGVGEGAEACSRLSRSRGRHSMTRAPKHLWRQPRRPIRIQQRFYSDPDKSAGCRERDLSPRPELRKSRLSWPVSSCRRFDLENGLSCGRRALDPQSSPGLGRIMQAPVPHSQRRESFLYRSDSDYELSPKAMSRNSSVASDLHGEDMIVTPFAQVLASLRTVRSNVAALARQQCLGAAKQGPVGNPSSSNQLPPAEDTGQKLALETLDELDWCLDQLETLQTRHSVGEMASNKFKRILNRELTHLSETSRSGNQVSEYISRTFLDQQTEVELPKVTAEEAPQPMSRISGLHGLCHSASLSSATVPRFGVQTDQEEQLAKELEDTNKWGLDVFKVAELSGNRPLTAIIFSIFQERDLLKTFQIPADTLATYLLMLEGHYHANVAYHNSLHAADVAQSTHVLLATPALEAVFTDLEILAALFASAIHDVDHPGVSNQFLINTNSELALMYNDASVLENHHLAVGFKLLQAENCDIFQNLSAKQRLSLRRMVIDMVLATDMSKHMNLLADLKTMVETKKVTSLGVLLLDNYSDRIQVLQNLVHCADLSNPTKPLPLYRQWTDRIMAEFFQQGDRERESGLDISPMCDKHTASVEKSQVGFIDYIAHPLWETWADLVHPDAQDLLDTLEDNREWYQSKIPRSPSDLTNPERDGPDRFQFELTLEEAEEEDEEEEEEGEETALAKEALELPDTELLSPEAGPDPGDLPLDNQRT
Chain of RAF proto-oncogene serine/threonine-protein kinase (Homo sapiens) (P04049 whole entry): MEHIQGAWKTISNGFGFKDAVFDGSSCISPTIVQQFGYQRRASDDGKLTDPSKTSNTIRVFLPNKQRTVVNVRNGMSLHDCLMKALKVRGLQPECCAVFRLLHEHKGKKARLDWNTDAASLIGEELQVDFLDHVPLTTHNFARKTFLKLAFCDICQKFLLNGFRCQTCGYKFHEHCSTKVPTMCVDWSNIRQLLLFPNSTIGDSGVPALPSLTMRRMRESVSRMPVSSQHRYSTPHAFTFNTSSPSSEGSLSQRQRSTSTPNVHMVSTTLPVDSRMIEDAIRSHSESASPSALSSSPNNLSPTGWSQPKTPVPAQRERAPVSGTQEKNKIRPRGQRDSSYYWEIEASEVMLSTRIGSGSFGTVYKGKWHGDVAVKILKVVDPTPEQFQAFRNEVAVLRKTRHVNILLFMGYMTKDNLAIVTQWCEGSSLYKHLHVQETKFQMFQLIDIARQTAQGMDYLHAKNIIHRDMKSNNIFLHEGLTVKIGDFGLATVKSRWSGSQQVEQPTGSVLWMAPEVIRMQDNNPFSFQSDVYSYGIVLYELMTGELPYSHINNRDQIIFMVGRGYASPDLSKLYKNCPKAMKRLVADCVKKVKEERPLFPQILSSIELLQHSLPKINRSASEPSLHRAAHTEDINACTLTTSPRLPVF
Chain of Mitogen-activated protein kinase 9 (Homo sapiens) (P45984 whole entry, looked up): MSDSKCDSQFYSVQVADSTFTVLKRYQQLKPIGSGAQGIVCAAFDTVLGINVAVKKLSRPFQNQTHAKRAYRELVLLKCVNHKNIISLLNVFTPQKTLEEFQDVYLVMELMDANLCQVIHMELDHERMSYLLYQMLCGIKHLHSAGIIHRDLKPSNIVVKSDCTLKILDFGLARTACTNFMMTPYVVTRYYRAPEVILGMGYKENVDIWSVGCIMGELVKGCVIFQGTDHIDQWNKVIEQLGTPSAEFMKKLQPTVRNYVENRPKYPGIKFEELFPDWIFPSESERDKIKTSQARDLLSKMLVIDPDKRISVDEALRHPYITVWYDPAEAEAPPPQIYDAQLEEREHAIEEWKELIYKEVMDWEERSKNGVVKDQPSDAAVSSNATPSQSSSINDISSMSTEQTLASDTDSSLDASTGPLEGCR

With `CC(=O)Nc1cc(-c2c(-c3ccc(F)cc3)nc([S+](C)[O-])n2C)ccn1` (stereo not given) the inhibition [1] was “inactive”, the Tmax [2] was 1.5 h and the inhibition [3] was 35%. It also gave an AUC(0-inf) [4] of 40.9 µM·h, an IC50 [5] of 0.8 µM and an IC50 [6] of 1.1 µM. For the same compound, the Cmax [7] was 590 nM, the AUC(0-inf) [8] was 3.58 µM·h and the AUC(0-t) [9] was 3.4 µM·h. For the same compound, the IC50 [10] was 1.9 µM, the Cmax [11] was 140 nM and the AUC(0-inf) [12] was 3.05 µM·h. It also gave a half-life [13] of 3.2 h, a half-life [14] of 2.8 h and a Cmax [15] of 310 to 314 nM. The half-life [16] was 2.8 h, the IC50 [17] was 0.2 to 0.4 µM and the half-life [18] was 3.4 h. It also gave a Tmax [19] of 2.9 h, a Tmax [20] of 3.3 h and an AUC(0-inf) [21] of 2.24 µM·h. It also gave a Cmax [22] of 200 nM, an AUC(0-inf) [23] of 0.82 µM·h and a Tmax [24] of 2.3 h. For the same compound, the Tmax [25] was 3.7 h, the Cmax [26] was 140 nM and the inhibition [27] was 36%. For the same compound, the fraction unbound [28] was 0.5, the AUC(0-inf) [29] was 1.04 µM·h and the AUC(0-inf) [30] was 0.88 µM·h. For the same compound, the IC50 [31] was 6.4 µM, the half-life [32] was 2.7 h and the AUC(0-t) [33] was 0.95 µM·h. For the same compound, the AUC(0-t) [34] was 1.99 µM·h, the AUC(0-t) [35] was 0.79 µM·h and the AUC(0-t) [36] was 2.65 µM·h. The IC50 [37] was 0.71 µM, the Activity [38] was “Non-Toxic” and the Cmax [39] was 420 nM. For the same compound, the inhibition [40] was 51%, the Tmax [41] was 2.2 h and the AUC(0-t) [42] was 0.73 µM·h. The inhibition [43] was “inactive”, the half-life [44] was 3.3 h and the IC50 [45] was 2.9 µM.

For `Cn1c([S+](C)[O-])nc(-c2ccc(F)cc2)c1-c1ccnc(N)c1` (stereo not given), the inhibition [46] was “inactive”, the inhibition [1] was “inactive” and the Tmax [2] was 5 h. For the same compound, the inhibition [3] was “inactive”, the IC50 [5] was 0.7 µM and the IC50 [6] was 2.4 µM. It also gave a Cmax [7] of 600 nM, an AUC(0-inf) [8] of 9.4 µM·h and an AUC(0-t) [9] of 8.73 µM·h. For the same compound, the IC50 [10] was 3.5 µM, the Cmax [11] was 140 nM and the AUC(0-inf) [12] was 8.55 µM·h. It also gave a half-life [13] of 9 h, a half-life [14] of 11.3 h and a Cmax [15] of 360 nM. For the same compound, the half-life [16] was 10.7 h, the IC50 [17] was 2 µM and the half-life [18] was 11.3 h. For the same compound, the Tmax [19] was 5 h, the Tmax [20] was 6 h and the AUC(0-inf) [21] was 7.17 µM·h. For the same compound, the Cmax [22] was 190 nM, the AUC(0-inf) [23] was 3.29 µM·h and the Tmax [24] was 6 h. The Tmax [25] was 6.7 h, the Cmax [26] was 150 nM and the inhibition [27] was “inactive”. It also gave a fraction unbound [28] of 0.5, an AUC(0-inf) [29] of 3.43 µM·h and an AUC(0-inf) [30] of 3.07 µM·h. For the same compound, the IC50 [31] was over 10 µM, the half-life [32] was 9.5 h and the AUC(0-t) [33] was 2.95 µM·h. For the same compound, the AUC(0-t) [34] was 6.38 µM·h, the AUC(0-t) [35] was 2.6 µM·h and the AUC(0-t) [36] was 7.37 µM·h. For the same compound, the IC50 [37] was 0.71 µM, the Activity [38] was “Non-Toxic” and the Cmax [39] was 420 nM. The inhibition [40] was “inactive”, the Tmax [41] was 4.7 h and the AUC(0-t) [42] was 2.82 µM·h. For the same compound, the inhibition [43] was “inactive”, the half-life [44] was 10.9 h and the IC50 [45] was 9.9 µM.

Source: ChEMBL document CHEMBL4028848, “Discovery of N-{4-[5-(4-Fluorophenyl)-3-methyl-2-methylsulfanyl-3H-imidazol-4-yl]-pyridin-2-yl}-acetamide (CBS-3595), a Dual p38α MAPK/PDE-4 Inhibitor with Activity against TNFα-Related Diseases” (J Med Chem, 2017)
